# Data: ChEMBL document CHEMBL1128718, “2-Substituted penems with amino acid-related side chains: synthesis and antibacterial activity of a new series of beta-lactam antibiotics” (1995)
# Columns and labels:
# Assay type in all cases: functional
# Aeromonas = assay: In Vitro Anti Bacterial Activity (MIC90) against 90% of tested clinical Isolates of Aeromonas species(21)
# How it was run: (§1)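 Over 500 clinical isolates tested in total; the line gives the isolate count. MIC90 for aerobes by dilution in Mueller Hinton 2 medium, inoculum 10⁴ cells/mL, incubated 24 h at 37 °C.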
# [1] = test system: Acinetobacter calcoaceticus subsp. anitratus; assay: In Vitro Anti Bacterial Activity (MIC90) against 90% of tested clinical Isolates of Acinetobacter anitratus(20); how it was run: as §1
# Moraxella catarrhalis = assay: In Vitro Anti Bacterial Activity (MIC90) against 90% of tested clinical Isolates of Branhamella catarrhalis(27)
# Bacteroides fragilis = assay: In Vitro Anti Bacterial Activity (MIC90) against 90% of tested clinical Isolates of Bacteroides fragilis(15)
# How it was run: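 Anaerobic clinical isolates. MIC90 by dilution in Wilkins-Chalgren agar, inoculum 10⁵ cells/mL, incubated 24–48 h at 37 °C.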
# Clostridium perfringens = assay: In Vitro Anti Bacterial Activity (MIC90) against 90% of tested clinical Isolates of Clostridium perfringens(27)
# How it was run: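 MIC90 over clinical isolates of this anaerobic species, taken from the MIC distribution. Anaerobes were tested on Wilkins-Chalgren agar with an inoculum of 10⁵ cells/mL and incubated 24–48 h at 37 °C.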
# Citrobacter freundii = assay: In Vitro Anti Bacterial Activity (MIC90) against 90% of tested clinical Isolates of Citrobacter freundii(20); how it was run: as §1
# Enterococcus faecalis [2] = assay: In Vitro Anti Bacterial Activity (MIC90) against 90% of tested clinical Isolates of Enterococcus faecalis(47); how it was run: as §1
# Enterococcus faecium = assay: In Vitro Anti Bacterial Activity (MIC90) against 90% of tested clinical Isolates of Enterococcus faecium(47); how it was run: as §1
# Escherichia coli [3] = assay: In Vitro Anti Bacterial Activity (MIC90) against 90% of tested clinical Isolates of Escherichia coli; how it was run: as §1
# Klebsiella aerogenes = assay: In Vitro Anti Bacterial Activity (MIC90) against 90% of tested clinical Isolates of Enterobacter aerogenes(19); how it was run: as §1
# Escherichia coli [4] = assay: In Vitro antibacterial activity against (Ec L) Escherichia coli […] strain
# How it was run: (§2)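 Panel of standard ATCC strains plus modified strains: methicillin-resistant, hyperpermeable, β-lactamase-producing (TEM1, TEM2, SHV) and β-lactamase-lacking. MIC determined in Mueller Hinton 2 medium, inoculum 10⁴ cells/mL, incubated 24 h at 37 °C.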
# Escherichia coli [5] = assay: In Vitro antibacterial activity against (Ec SHV) Escherichia coli […] strain; how it was run: as §2
# Escherichia coli [6] = assay: In Vitro antibacterial activity against (Ec TEM1) Escherichia coli […] strain; how it was run: as §2
# Escherichia coli [7] = assay: In Vitro antibacterial activity against (Ec TEM2) Escherichia coli […] strain; how it was run: as §2
# Haemophilus influenzae = assay: In Vitro Anti Bacterial Activity (MIC90) against 90% of tested clinical Isolates of Haemophilus Influenzae(21)
# How it was run: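 Clinical isolates. MIC90 in Haemophilus Test Medium Base plus Haemophilus Test Medium Supplement, inoculum 10⁴ cells/mL, incubated 24–48 h at 37 °C.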
# Klebsiella pneumoniae = assay: In Vitro Anti Bacterial Activity (MIC90) against 90% of tested clinical Isolates of Klebsiella pneumoniae(20); how it was run: as §1
# Listeria monocytogenes = assay: In Vitro Anti Bacterial Activity (MIC90) against 90% of tested clinical Isolates of Listeria monocytogenes (20); how it was run: as §1
# Morganella morganii = assay: In Vitro Anti Bacterial Activity (MIC90) against 90% of tested clinical Isolates of Morganella morganii(10); how it was run: as §1
# Pseudomonas aeruginosa [8] = assay: In Vitro antibacterial activity against (Pa G242) hyperpermeable Pseudomonas aeruginosa strain; how it was run: as §2
# Pseudomonas aeruginosa [9] = assay: In Vitro antibacterial activity against (Pa) Pseudomonas aeruginosa ATCC 27853; how it was run: as §2
# Pseudomonas aeruginosa [10] = assay: In Vitro antibacterial activity against (Pa) hyperpermeable Pseudomonas aeruginosa […] strain; how it was run: as §2
# Proteus vulgaris = assay: In Vitro Anti Bacterial Activity (MIC90) against 90% of tested clinical Isolates of Proteus vulgaris(10); how it was run: as §1
# Providencia stuartii = assay: In Vitro Anti Bacterial Activity (MIC90) against 90% of tested clinical Isolates of Providencia stuartii(10); how it was run: as §1
# Providencia rettgeri = assay: In Vitro Anti Bacterial Activity (MIC90) against 90% of tested clinical Isolates of Providencia rettgeri(10); how it was run: as §1
# Proteus mirabilis = assay: In Vitro Anti Bacterial Activity (MIC90) against 90% of tested clinical Isolates of Proteus mirabilis(16); how it was run: as §1
# Pseudomonas aeruginosa [11] = assay: In Vitro Anti Bacterial Activity (MIC90) against 90% of tested clinical Isolates of Pseudomonas aeruginosa(11); how it was run: as §1
# [12] = test system: Staphylococcus epidermidis; assay: In Vitro Anti Bacterial Activity (MIC90) against 90% of tested clinical Isolates of Staphylococcus epidermidis (13); how it was run: as §1
# Streptococcus agalactiae = assay: In Vitro Anti Bacterial Activity (MIC90) against 90% of tested clinical Isolates of Streptococcus agalactiaeB(21)
# Staphylococcus aureus [13] = assay: In Vitro Anti Bacterial Activity (MIC90) against 90% of tested clinical Isolates of Staphylococcus aureus MS (6); how it was run: as §1
# Staphylococcus aureus [14] = assay: In Vitro Anti Bacterial Activity (MIC90) against 90% of tested clinical Isolates of Staphylococcus aureus MV (20)
# Staphylococcus aureus [15] = assay: In vitro antibacterial activity against Sa MR(I) heterogeneous methicillin resistant Staphylococcus aureus
# How it was run: (§3)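 MIC was determined in Mueller Hinton 2 medium with an inoculum of 10⁴ cells/mL and incubation for 24 h at 37 °C. Strains: Sa(I) is S. aureus ATCC 29213; Sa MR(I) is a heterogeneous methicillin-resistant S. aureus; Sa MR(II) is a homogeneous methicillin-resistant S. aureus.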
# Staphylococcus aureus [16] = assay: In vitro antibacterial activity against Sa MR(II) homogeneous methicillin resistant Staphylococcus aureus; how it was run: as §3
# Staphylococcus aureus [17] = assay: In vitro antibacterial activity against Sa(I) Staphylococcus aureus ATCC 29213; how it was run: as §3
# Staphylococcus aureus [18] = assay: In vitro antibacterial activity against Sa(II) Staphylococcus aureus ATCC 25923; how it was run: as §2
# Streptococcus pyogenes = assay: In Vitro Anti Bacterial Activity (MIC90) against 90% of tested clinical Isolates of Streptococcus pyogenes(31)
# Streptococcus pneumoniae = assay: In Vitro Anti Bacterial Activity (MIC90) against 90% of tested clinical Isolates of Streptococcus pneumoniae (23)
# Yersinia sp. = assay: In Vitro Anti Bacterial Activity (MIC90) against 90% of tested clinical Isolates of Yersinia species(20); conditions: Yersinia sp. (in: enterobacteria)
# [19] = test system: Stenotrophomonas maltophilia; assay: In Vitro Anti Bacterial Activity (MIC90) against 90% of tested clinical Isolates of Xanthomonas maltophilia(9); how it was run: as §1
# Escherichia coli [20] = assay: In Vitro antibacterial activity against (Ec DC2) hyperpermeable Escherichia coli strain; how it was run: as §2
# Enterococcus faecalis [21] = assay: In Vitro antibacterial activity against (Ef) Enterococcus faecalis ATCC 29212; how it was run: as §2
# Escherichia coli [22] = assay: In Vitro antibacterial activity against (Ec) Escherichia coli ATCC 25922; how it was run: as §2
compound,measurement,setting,value
C[C@@H](O)[C@H]1C(=O)N2C(C(=O)O)=C(CN3CCC[C@H]3C(N)=O)S[C@H]12,MIC90,Aeromonas,0.5 µg/mL
same,MIC90,[1],16 µg/mL
same,MIC90,Moraxella catarrhalis,0.25 µg/mL
same,MIC90,Bacteroides fragilis,16 µg/mL
same,MIC90,Clostridium perfringens,1 µg/mL
same,MIC90,Citrobacter freundii,0.5 µg/mL
same,MIC90,Enterococcus faecalis [2],8 µg/mL
same,MIC90,Enterococcus faecium,> 64 µg/mL
same,MIC90,Escherichia coli [3],0.12 µg/mL
same,MIC90,Klebsiella aerogenes,16 µg/mL
same,MIC,Escherichia coli [4],2 µg/mL
same,MIC,Escherichia coli [5],2 µg/mL
same,MIC,Escherichia coli [6],2 µg/mL
same,MIC,Escherichia coli [7],2 µg/mL
same,MIC90,Haemophilus influenzae,4 µg/mL
same,MIC90,Klebsiella pneumoniae,0.5 µg/mL
same,MIC90,Listeria monocytogenes,0.5 µg/mL
same,MIC90,Morganella morganii,4 µg/mL
same,MIC,Pseudomonas aeruginosa [8],2 µg/mL
same,MIC,Pseudomonas aeruginosa [9],64 µg/mL
same,MIC,Pseudomonas aeruginosa [10],1 µg/mL
same,MIC90,Proteus vulgaris,4 µg/mL
same,MIC90,Providencia stuartii,4 µg/mL
same,MIC90,Providencia rettgeri,4 µg/mL
same,MIC90,Proteus mirabilis,4 µg/mL
same,MIC90,Pseudomonas aeruginosa [11],> 64 µg/mL
same,MIC90,[12],0.12 µg/mL
same,MIC90,Streptococcus agalactiae,0.03 µg/mL
same,MIC90,Staphylococcus aureus [13],0.06 µg/mL
same,MIC90,Staphylococcus aureus [14],8 µg/mL
same,MIC,Staphylococcus aureus [15],0.5 µg/mL
same,MIC,Staphylococcus aureus [16],2 µg/mL
same,MIC,Staphylococcus aureus [17],0.12 µg/mL
same,MIC,Staphylococcus aureus [18],0.015 µg/mL
same,MIC90,Streptococcus pyogenes,0.06 µg/mL
same,MIC90,Streptococcus pneumoniae,0.06 µg/mL
same,MIC90,Yersinia sp.,0.25 µg/mL
same,MIC90,[19],> 64 µg/mL
same,MIC,Escherichia coli [20],2 µg/mL
C[C@@H](O)[C@H]1C(=O)N2C(C(=O)O)=C(CN(C)CC(N)=O)S[C@H]12,MIC90,Aeromonas,1 µg/mL
same,MIC90,[1],16 µg/mL
same,MIC90,Moraxella catarrhalis,0.25 µg/mL
same,MIC90,Bacteroides fragilis,2 µg/mL
same,MIC90,Clostridium perfringens,0.5 µg/mL
same,MIC90,Citrobacter freundii,1 µg/mL
same,MIC90,Enterococcus faecalis [2],8 µg/mL
same,MIC90,Enterococcus faecium,> 64 µg/mL
same,MIC,Enterococcus faecalis [21],4 µg/mL
same,MIC90,Escherichia coli [3],0.25 µg/mL
same,MIC90,Klebsiella aerogenes,8 µg/mL
same,MIC,Escherichia coli [4],0.25 µg/mL
same,MIC,Escherichia coli [5],0.5 µg/mL
same,MIC,Escherichia coli [6],0.25 µg/mL
same,MIC,Escherichia coli [7],0.5 µg/mL
same,MIC,Escherichia coli [22],0.25 µg/mL
same,MIC90,Haemophilus influenzae,2 µg/mL
same,MIC90,Klebsiella pneumoniae,0.5 µg/mL
same,MIC90,Listeria monocytogenes,0.5 µg/mL
same,MIC90,Morganella morganii,2 µg/mL
same,MIC,Pseudomonas aeruginosa [8],4 µg/mL
same,MIC,Pseudomonas aeruginosa [9],> 64 µg/mL
same,MIC,Pseudomonas aeruginosa [10],0.5 µg/mL
same,MIC90,Proteus vulgaris,2 µg/mL
same,MIC90,Providencia stuartii,2 µg/mL
same,MIC90,Providencia rettgeri,2 µg/mL
same,MIC90,Proteus mirabilis,1 µg/mL
same,MIC90,Pseudomonas aeruginosa [11],> 64 µg/mL
same,MIC90,[12],0.015 µg/mL
same,MIC90,Streptococcus agalactiae,0.06 µg/mL
same,MIC90,Staphylococcus aureus [13],0.0075 µg/mL
same,MIC90,Staphylococcus aureus [14],4 µg/mL
same,MIC,Staphylococcus aureus [15],0.06 µg/mL
same,MIC,Staphylococcus aureus [16],1 µg/mL
same,MIC,Staphylococcus aureus [17],0.06 µg/mL
same,MIC,Staphylococcus aureus [18],0.015 µg/mL
same,MIC90,Streptococcus pyogenes,0.06 µg/mL
same,MIC90,Streptococcus pneumoniae,0.06 µg/mL
same,MIC90,Yersinia sp.,0.5 µg/mL
same,MIC90,[19],> 64 µg/mL
same,MIC,Escherichia coli [20],0.25 µg/mL
